Measured values taken from ChEMBL document CHEMBL1157679, “Substituted aryl malonamates as new serine beta-lactamase substrates: structure-activity studies” (Bioorg Med Chem, 2010).

Legend:
[1] = Ratio of Kcat to Km for beta-lactamase TEM-2
How it was run: (§1)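 Steady-state kinetics in 100 mM MOPS, pH 7.5, 25 °C. Substrate stocks were made in DMSO and diluted into buffer to a final DMSO below 5%. Initial rates of enzyme-catalysed turnover were followed spectrophotometrically. Steady-state parameters were derived from these initial rates. Buffer hydrolysis of the substrates was measured separately as pseudo-first-order rate constants.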

[2] = Activity at beta-lactamase TEM-2 by spectrophotometry; how it was run: as §1
[3] = Inhibition of beta-lactamase TEM-2 assessed as inhibition of cephalothin turnover by spectrophotometry
How it was run: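 TEM-2 enzyme (0.2 μM) was incubated with 3 mM inhibitor in 100 mM MOPS, pH 7.5, at 25 °C (DMSO below 5% final). Residual activity against 0.2 mM cephalothin was read spectrophotometrically over incubation time. Exponential fitting gave pseudo-first-order inactivation constants, which were converted to second-order rate constants.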

kcat/Km [1] | Km [2] [µM] | kcat [2] | SMILES | kcat/Km [3] [M⁻¹ s⁻¹]
4.7 M⁻¹ s⁻¹ | > 200 | > 9.4 ×10⁻⁴ /s | O=C(O)c1cccc(OC(=O)C(Cc2ccccc2)C(=O)NCc2ccccc2)c1 (centres undefined) | –
1.2 ×10² /s/M | 1800 | 0.21 s⁻¹ | O=C(CC(=O)N(Cc1ccccc1)Cc1ccccc1)Oc1cccc(C(=O)O)c1 | –
3.6 M⁻¹ s⁻¹ | > 200 | > 7.2 ×10⁻⁴ /s | C[C@H](C(=O)NCc1ccccc1)C(=O)Oc1cccc(C(=O)O)c1 | –

The remaining lines, values behind:

SMILES | kcat/Km [1] | Km [2] [µM] | kcat [2] | kcat/Km [3] [M⁻¹ s⁻¹]
CN(Cc1ccccc1)C(=O)CC(=O)Oc1cccc(C(=O)O)c1 | < 0.2 M⁻¹ s⁻¹ | – | – | –
O=C(CC(=O)Oc1cccc(C(=O)O)c1)NCc1ccccc1 | 1.95 ×10⁴ /s/M | 1.42 | 28 s⁻¹ | –
O=C(O)c1cccc(OC(=O)C2Cc3ccccc3N(Cc3ccccc3)C2=O)c1 (centres undefined) | < 0.9 M⁻¹ s⁻¹ | – | – | –
O=C(CP(=O)(O)Oc1cccc(C(=O)O)c1)NCc1ccccc1 | – | – | – | < 1
CO[C@@H](C(=O)NCc1ccccc1)C(=O)Oc1cccc(C(=O)O)c1 | < 6 M⁻¹ s⁻¹ | – | – | –
O=C(O)c1cccc(OC(=O)C2CCN(Cc3ccccc3)C2=O)c1 (centres undefined) | 0.54 M⁻¹ s⁻¹ | > 220 | > 1.1 ×10⁻⁴ /s | –
